Assay results as given in ChEMBL document CHEMBL1944540, “Synthesis, molecular docking and biological evaluation of 1,3,4-oxadiazole derivatives as potential immunosuppressive agents” (Bioorg Med Chem, 2012).

Test system: T-cell
Assay: Selectivity index, ratio of CC50 for lymph node T cell to IC50 for lymph node T cell
Type: functional

| SMILES | Ratio CC50/IC50 |
| --- | --- |
| C/C=C/C[C@@H](C)[C@@H](O)[C@H]1C(=O)N[C@@H](CC)C(=O)N(C)CC(=O)N(C)[C@@H](CC(C)C)C(=O)N[C@@H](C(C)C)C(=O)N(C)[C@@H](CC(C)C)C(=O)N[C@@H](C)C(=O)N[C@H](C)C(=O)N(C)[C@@H](CC(C)C)C(=O)N(C)[C@@H](CC(C)C)C(=O)N(C)[C@@H](C(C)C)C(=O)N1C [CYCLOSPORINE] | 196.86 |

Target: Phosphatidylinositol 4,5-bisphosphate 3-kinase catalytic subunit gamma isoform (Homo sapiens, UniProt P48736)
Sequence (P48736 whole entry, canonical isoform): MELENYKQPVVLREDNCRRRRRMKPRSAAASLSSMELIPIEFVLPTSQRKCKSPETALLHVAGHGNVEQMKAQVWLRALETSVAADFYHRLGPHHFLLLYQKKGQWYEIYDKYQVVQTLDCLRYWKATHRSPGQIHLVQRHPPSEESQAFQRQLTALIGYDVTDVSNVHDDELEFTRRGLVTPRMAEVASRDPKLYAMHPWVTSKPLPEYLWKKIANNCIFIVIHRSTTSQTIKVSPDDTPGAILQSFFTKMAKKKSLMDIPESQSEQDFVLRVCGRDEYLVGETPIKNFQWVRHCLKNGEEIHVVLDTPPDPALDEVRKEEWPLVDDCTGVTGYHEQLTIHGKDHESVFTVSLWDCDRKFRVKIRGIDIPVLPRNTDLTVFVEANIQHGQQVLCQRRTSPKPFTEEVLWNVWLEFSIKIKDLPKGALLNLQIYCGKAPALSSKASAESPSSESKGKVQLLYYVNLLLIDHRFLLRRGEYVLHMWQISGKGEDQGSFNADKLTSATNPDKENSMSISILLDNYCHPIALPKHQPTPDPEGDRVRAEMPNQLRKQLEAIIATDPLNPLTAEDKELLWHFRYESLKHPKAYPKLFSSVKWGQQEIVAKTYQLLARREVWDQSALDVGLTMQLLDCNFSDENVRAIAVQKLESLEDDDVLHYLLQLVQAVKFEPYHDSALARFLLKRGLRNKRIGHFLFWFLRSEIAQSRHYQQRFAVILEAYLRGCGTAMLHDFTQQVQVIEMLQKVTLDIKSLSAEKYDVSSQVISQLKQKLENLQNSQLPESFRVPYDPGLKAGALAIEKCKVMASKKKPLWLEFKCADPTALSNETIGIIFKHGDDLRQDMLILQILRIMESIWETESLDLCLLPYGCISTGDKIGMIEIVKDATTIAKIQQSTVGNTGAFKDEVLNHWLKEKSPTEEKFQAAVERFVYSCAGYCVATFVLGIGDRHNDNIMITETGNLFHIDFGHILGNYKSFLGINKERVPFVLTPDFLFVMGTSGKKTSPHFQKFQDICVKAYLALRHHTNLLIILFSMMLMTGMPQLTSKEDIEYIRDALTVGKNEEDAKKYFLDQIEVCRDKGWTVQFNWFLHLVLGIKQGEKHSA
Assay: Inhibition of PI3Kgamma after 4 hrs
How it was run: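 Recombinant PI3Kγ incubated 4 h at room temperature with or without compound at final concentrations of 3, 10, 30 and 50 μM.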

| SMILES | IC50 |
| --- | --- |
| CC(=O)Oc1ccc(Cl)cc1C1OC(c2ccc3c(c2)OCCO3)=NN1C(C)=O (stereo unspecified) | 0.98 µM |
| CC(=O)Oc1ccccc1C1OC(c2ccc3c(c2)OCCO3)=NN1C(C)=O (stereo unspecified) | 2.06 µM |
| CC(=O)Oc1ccc(Br)cc1C1OC(c2ccc3c(c2)OCCO3)=NN1C(C)=O (stereo unspecified) | 1.31 µM |

Other lines, results leading:

| IC50 | SMILES |
| --- | --- |
| 1.98 µM | CC(=O)Oc1c(Br)cc(Br)cc1C1OC(c2ccc3c(c2)OCCO3)=NN1C(C)=O (stereo unspecified) |
| 1.75 µM | CC(=O)Oc1c(Cl)cc(Cl)cc1C1OC(c2ccc3c(c2)OCCO3)=NN1C(C)=O (stereo unspecified) |
